In ChEMBL document CHEMBL1139880, “Potent and selective agonists of human melanocortin receptor 5: cyclic analogues of alpha-melanocyte-stimulating hormone” (J Med Chem, 2007):
pEC50, pIC50: −log10 of the molar value. Starred links: 1 amine or outer side, 2 acyl side, 3 side chain; linkers in the order of their positions; H or OH if unused. Positions of bridges follow the written chain, without caps; N, C: chain ends. Non-standard residues stand in square brackets, D forms with d. Residues, ends and D or L forms follow the SMILES beside them. ξ: configuration not given here. X2 = O=C([C@@H](Cc1ccc(Cc2ccccc2)cc1)N[*:1])[*:2]; Oic(3aξ,7aξ) = O=C(O)[C@@H]1CC2CCCCC2N1; Pip = O=C(O)[C@@H]1CCCCN1; Nle = CCCC[C@H](N)C(=O)O

Tests used:
[1] = molecular target: T1, Melanocyte-stimulating hormone receptor (Homo sapiens, UniProt Q01726); assay: Agonist activity at human melanocortin receptor 1b expressed in CHO cells assessed as cAMP accumulation; assay type: functional, cell-based
T1 sequence (Q01726 whole entry): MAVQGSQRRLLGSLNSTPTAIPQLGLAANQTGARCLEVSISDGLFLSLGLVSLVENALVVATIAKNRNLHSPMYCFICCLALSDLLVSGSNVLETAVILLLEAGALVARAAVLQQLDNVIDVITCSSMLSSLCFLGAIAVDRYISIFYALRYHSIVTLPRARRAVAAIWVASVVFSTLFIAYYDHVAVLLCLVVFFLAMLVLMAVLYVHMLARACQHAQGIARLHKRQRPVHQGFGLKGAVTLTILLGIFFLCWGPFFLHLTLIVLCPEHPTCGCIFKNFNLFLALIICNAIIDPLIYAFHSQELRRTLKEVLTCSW
In short: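 Dissociated CHO cells were spun 5 min and resuspended in Earle's balanced salt solution with 10 mM HEPES pH 7.5, 5 mM MgCl2, 1 mM glutamine and 1 mg/mL BSA. They were incubated 40 min at room temperature with compound (0.003–5000 nM) plus 0.6 mM IBMX, then lysed with 0.1 M HCl. cAMP was measured by Flashplate cAMP assay.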

Melanocortin receptor 5 [2] = molecular target: T2, Melanocortin receptor 5 (Homo sapiens, UniProt P33032); assay: Displacement of [125I]NDPalphaMSH from human cloned MC5R expressed in CHO cells; assay type: cell-based
T2 sequence (P33032 whole entry): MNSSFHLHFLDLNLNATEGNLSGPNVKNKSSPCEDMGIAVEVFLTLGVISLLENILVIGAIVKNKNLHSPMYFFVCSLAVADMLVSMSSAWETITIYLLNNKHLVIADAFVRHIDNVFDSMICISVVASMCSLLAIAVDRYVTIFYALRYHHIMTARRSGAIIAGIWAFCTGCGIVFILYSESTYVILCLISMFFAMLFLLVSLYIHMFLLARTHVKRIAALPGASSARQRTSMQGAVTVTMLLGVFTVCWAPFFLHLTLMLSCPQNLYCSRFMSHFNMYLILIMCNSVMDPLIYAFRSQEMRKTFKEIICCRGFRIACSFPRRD

Melanocortin receptor 5 [3] = molecular target: T2, Melanocortin receptor 5; assay: Agonist activity at human MC5R expressed in CHO cells assessed as cAMP accumulation; assay type: functional, cell-based
[4] = molecular target: T1, Melanocyte-stimulating hormone receptor; assay: Displacement of [125I]NDPalphaMSH from human cloned melanocortin receptor 1b expressed in CHO cells; assay type: cell-based
Melanocortin receptor 3 = Melanocortin receptor 3 (Homo sapiens, UniProt P41968); assay: Displacement of [125I]NDPalphaMSH from human cloned MC3R expressed in CHO cells; assay type: cell-based
Melanocortin receptor 3, sequence (P41968 whole entry): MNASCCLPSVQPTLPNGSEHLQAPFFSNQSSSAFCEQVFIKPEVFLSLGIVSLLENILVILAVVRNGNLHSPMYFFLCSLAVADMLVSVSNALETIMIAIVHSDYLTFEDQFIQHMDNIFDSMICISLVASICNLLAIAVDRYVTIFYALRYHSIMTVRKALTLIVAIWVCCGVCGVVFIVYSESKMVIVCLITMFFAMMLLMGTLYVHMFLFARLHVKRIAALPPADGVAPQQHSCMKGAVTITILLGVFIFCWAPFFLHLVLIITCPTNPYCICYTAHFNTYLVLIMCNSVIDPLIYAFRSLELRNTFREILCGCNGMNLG

Melanocortin receptor 4 = Melanocortin receptor 4 (Homo sapiens, UniProt P32245); assay: Displacement of [125I]NDPalphaMSH from human cloned MC4R expressed in CHO cells; assay type: cell-based
Melanocortin receptor 4, sequence (P32245 whole entry): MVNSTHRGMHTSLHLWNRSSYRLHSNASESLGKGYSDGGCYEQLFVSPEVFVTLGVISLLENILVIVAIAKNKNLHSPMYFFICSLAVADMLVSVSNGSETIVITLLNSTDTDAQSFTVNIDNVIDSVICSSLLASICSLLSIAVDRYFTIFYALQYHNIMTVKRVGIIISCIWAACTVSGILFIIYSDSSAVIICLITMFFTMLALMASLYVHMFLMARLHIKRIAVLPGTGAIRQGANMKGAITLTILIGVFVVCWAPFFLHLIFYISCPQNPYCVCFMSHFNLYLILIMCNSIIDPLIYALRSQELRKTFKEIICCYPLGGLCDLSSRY

## CCCC[C@H](NC(C)=O)C(=O)N[C@H]1CC(=O)NCCCC[C@@H](C(N)=O)NC(=O)[C@H](Cc2c[nH]c3ccccc23)NC(=O)[C@@H]2CCCN2C(=O)[C@@H](Cc2cccs2)NC(=O)[C@H](Cc2cnc[nH]2)NC1=O
[1]
  EC50: 540 nM (agonist)
Melanocortin receptor 5 [2]
  pIC50: < 5.30
Melanocortin receptor 5 [3]
  pEC50: < 5.82
[4]
  pIC50: < 5.30
Melanocortin receptor 3
  pIC50: < 5.30

## CCCC[C@H](NC(C)=O)C(=O)N[C@H]1CC(=O)NCCCC[C@@H](C(N)=O)NC(=O)[C@H](Cc2c[nH]c3ccccc23)NC(=O)[C@@H]2CCCCN2C(=O)[C@@H](Cc2ccc(-c3ccccc3)cc2)NC(=O)[C@H](C2CCCCC2)NC1=O
[1]
  pEC50: < 6.30
Melanocortin receptor 5 [2]
  IC50: 50 nM (antagonist)
Melanocortin receptor 5 [3]
  EC50: 1 nM (agonist)
Melanocortin receptor 4
  pIC50: < 5.00
[4]
  pIC50: < 5.00
Melanocortin receptor 3
  pIC50: < 5.00

## CCCC[C@H](NC(C)=O)C(=O)N[C@H]1CC(=O)NCCCC[C@@H](C(N)=O)NC(=O)[C@H](Cc2c[nH]c3ccccc23)NC(=O)[C@@H]2CCCN2C(=O)[C@@H](Cc2ccc(-c3ccccc3)cc2)NC(=O)[C@@H]2CCCN2C1=O
[1]
  EC50: 350 nM (agonist)
Melanocortin receptor 5 [2]
  IC50: 2.9 nM (antagonist)
Melanocortin receptor 5 [3]
  EC50: 1.6 nM (agonist)
Melanocortin receptor 4
  IC50: 1000 nM (antagonist)
[4]
  IC50: 2100 nM (antagonist)
Melanocortin receptor 3
  IC50: 630 nM (antagonist)

## CCCC[C@H](NC(C)=O)C(=O)N[C@H]1CC(=O)NCCCC[C@@H](C(N)=O)NC(=O)[C@H](Cc2c[nH]c3ccccc23)NC(=O)[C@@H]2CCCCN2C(=O)[C@@H](Cc2ccc(Cc3ccccc3)cc2)NC(=O)[C@@H]2CC3CCCCC3N2C1=O (stereo partly drawn) (Ac-[Nle]D[Oic(3aξ,7aξ)][X2][Pip]WK-NH2; lactam 2-7)
Melanocortin receptor 5 [2]
  IC50: 24 nM (antagonist)
Melanocortin receptor 5 [3]
  EC50: 31 nM (agonist)
Melanocortin receptor 4
  IC50: 1600 nM (antagonist)
[4]
  pIC50: < 6.00
Melanocortin receptor 3
  pIC50: < 6.00

## CCCC[C@H](NC(C)=O)C(=O)N[C@H]1CC(=O)NCCCC[C@@H](C(N)=O)NC(=O)[C@H](Cc2c[nH]c3ccccc23)NC(=O)[C@@H]2CCCCN2C(=O)[C@@H](Cc2ccc(-c3ccccc3)cc2)NC(=O)[C@@H]2Cc3ccccc3CN2C1=O
[1]
  EC50: 130 nM (agonist)
Melanocortin receptor 5 [2]
  IC50: 2.7 nM (antagonist)
Melanocortin receptor 5 [3]
  EC50: 0.45 nM (agonist)
Melanocortin receptor 4
  IC50: 720 nM (antagonist)
[4]
  IC50: 710 nM (antagonist)
Melanocortin receptor 3
  IC50: 3900 nM (antagonist)

## CCCC[C@H](NC(C)=O)C(=O)N[C@H]1CC(=O)NCCCC[C@@H](C(N)=O)NC(=O)[C@H](Cc2c[nH]c3ccccc23)NC(=O)[C@@H]2CCCCN2C(=O)[C@@H](Cc2ccc(-c3ccccc3)cc2)NC(=O)[C@@H]2CC3CCCCC3N2C1=O (stereo partly drawn)
Melanocortin receptor 5 [2]
  IC50: 0.95 nM (antagonist)
Melanocortin receptor 5 [3]
  EC50: 0.99 nM (agonist)
Melanocortin receptor 4
  pIC50: < 5.30
[4]
  pIC50: < 5.30
Melanocortin receptor 3
  pIC50: < 5.30

## CCCC[C@H](NC(C)=O)C(=O)N[C@H]1CC(=O)NCCCC[C@@H](C(N)=O)NC(=O)[C@H](Cc2c[nH]c3ccccc23)NC(=O)[C@@H]2CCCN2C(=O)[C@@H](Cc2ccc([N+](=O)[O-])cc2)NC(=O)[C@H](Cc2cnc[nH]2)NC1=O
[1]
  pEC50: < 6.30
Melanocortin receptor 5 [2]
  IC50: 780 nM (antagonist)
Melanocortin receptor 5 [3]
  EC50: 770 nM (agonist)
[4]
  pIC50: < 5.70
Melanocortin receptor 3
  pIC50: < 5.70

## CCCC[C@H](NC(C)=O)C(=O)N[C@H]1CC(=O)NCCCC[C@@H](C(N)=O)NC(=O)[C@H](Cc2c[nH]c3ccccc23)NC(=O)[C@@H]2CCCCN2C(=O)[C@@H](Cc2ccc(-c3ccccc3)cc2)NC(=O)[C@H](c2ccccc2)NC1=O
Melanocortin receptor 5 [2]
  IC50: 2.1 nM (antagonist)
Melanocortin receptor 5 [3]
  EC50: 0.29 nM (agonist)
Melanocortin receptor 4
  IC50: 990 nM (antagonist)
[4]
  pIC50: < 6.00
Melanocortin receptor 3
  pIC50: < 6.00

## CCCC[C@H](NC(C)=O)C(=O)N[C@H]1CC(=O)NCCCC[C@@H](C(N)=O)NC(=O)[C@H](Cc2c[nH]c3ccccc23)NC(=O)[C@@H]2CCCN2C(=O)[C@@H](CC2CCCCC2)NC(=O)[C@H](Cc2c[nH]cn2)NC1=O
[1]
  pEC50: < 5.60
Melanocortin receptor 5 [2]
  pIC50: < 5.00
Melanocortin receptor 4
  pIC50: < 5.00
[4]
  pIC50: < 5.00
Melanocortin receptor 3
  pIC50: < 5.00
